Measured values from ChEMBL document CHEMBL4196167, “Ansamycins with Antiproliferative and Antineuroinflammatory Activity from Moss-Soil-Derived Streptomyces cacaoi subsp. asoensis H2S5” (J Nat Prod, 2018).
The source made the active and inactive calls. The rule behind the calls is not given here.

Columns and labels:
[1] = test system: PC-3; test: Cytotoxicity against human PC3 cells after 72 hrs by sulforhodamine B assay; format: functional, cell-based; details: PC-3, 72 h
Procedure, shortened: (§1)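 SRB assay. Exponentially growing cells at 2.5 × 10^4 cells/mL attached, then given fresh medium with a range of concentrations for 72 h at 37 °C; four replicate wells; 0.1% DMSO negative control, doxorubicin reference. Fixed in cold 10% TCA 1 h at 4 °C, stained with 0.4% SRB, dye dissolved in 10 mM Tris, A560; viability relative to control; IC50 from dose–response curves.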

[2] = test system: HepG2; test: Cytotoxicity against human HepG2 cells after 72 hrs by sulforhodamine B assay; format: functional, cell-based; details: HepG2, 72 h; procedure, shortened: as §1
[3] = test system: BV-2; test: Inhibition of LPS-induced nitric oxide production in mouse BV2 cells after 24 hrs by Griess assay; format: functional, cell-based; details: BV-2, 24 h
Procedure, shortened: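 BV-2 murine microglia in DMEM with 10% heat-inactivated FBS, seeded at 2 × 10^4/well and grown 24 h. Given compound at five concentrations with 1 μg/mL LPS (E. coli 0111:B4) for 24 h; quercetin reference. Supernatant nitrite measured by Griess reagents I and II at A540 against a sodium nitrite standard curve; IC50 as concentration halving NO.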

[4] = Cytotoxicity against LPS-induced mouse BV2 cells assessed as cell viability after 24 hrs by MTT assay; format: cell-based, BV-2; set-up: concentration or dose not given beside the values; details: read-out: Activity
Procedure, shortened: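 BV-2 cells seeded at 2 × 10^3 per 100 μL and grown 24 h, then given compound at various concentrations plus LPS for 24 h; DMSO alone as negative control. MTT (5 mg/mL stock, 10 μL) added for 4 h at 37 °C, lysed overnight in SDS/[…]/HCl buffer, absorbance 570 nm.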

[5] = test system: HepG2; test: Induction of apoptosis in human HepG2 cells assessed as early apoptotic cells at 5 uM after 48 hrs by annexin-V-FITC/propidium iodide staining based flow cytometry (reference value: 0.33%); format: functional
[6] = test system: HepG2; test: Induction of apoptosis in human HepG2 cells assessed as necrotic cells at 1 uM after 48 hrs by annexin-V-FITC/propidium iodide staining based flow cytometry (reference value: 1.82%); format: functional
[7] = test system: HepG2; test: Induction of apoptosis in human HepG2 cells assessed as necrotic cells at 0.5 uM after 48 hrs by annexin-V-FITC/propidium iodide staining based flow cytometry (reference value: 1.82%); format: functional
[8] = test system: HepG2; test: Cell cycle arrest in human HepG2 cells assessed as accumulation at G1-phase at 1 uM after 24 hrs by propidium iodide staining based flow cytometry (reference value: 62.3%); format: functional
Procedure, shortened: (§2)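 HepG2 cells exposed 24 h to 0.5, 1.0 or 5.0 μM, with DMSO control; washed in cold PBS, fixed in ice-cold 95% ethanol at 4 °C for at least 2 h, then PI-stained 30 min at 37 °C. Cell-cycle phases read by flow cytometry on 10 000 cells per sample; three independent experiments.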

[9] = test system: HepG2; test: Induction of apoptosis in human HepG2 cells assessed as cell shrinkage at 5 to 10 uM after 48 hrs by Hoechst 33342 staining based fluorescence microscopic analysis; format: functional
Procedure, shortened: (§3)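 1 × 10^6 HepG2 cells on coverslips treated 48 h at 1.0, 5.0 or 10 μM; DMSO control. Fixed 30 min in 4% paraformaldehyde, Hoechst 33342 stained 10 min at room temperature in the dark, PBS-washed, nuclear morphology viewed by fluorescence microscopy.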

[10] = test system: HepG2; test: Cell cycle arrest in human HepG2 cells assessed as accumulation at G1-phase at 0.5 uM after 24 hrs by propidium iodide staining based flow cytometry (reference value: 62.3%); format: functional; procedure, shortened: as §2
[11] = test system: HepG2; test: Cell cycle arrest in human HepG2 cells assessed as accumulation at S-phase at 0.5 uM after 24 hrs by propidium iodide staining based flow cytometry (reference value: 25.5%); format: functional; procedure, shortened: as §2
[12] = test system: HepG2; test: Induction of apoptosis in human HepG2 cells assessed as late apoptotic cells at 0.5 uM after 48 hrs by annexin-V-FITC/propidium iodide staining based flow cytometry (reference value: 0.51%); format: functional
[13] = test system: HepG2; test: Induction of apoptosis in human HepG2 cells assessed as necrotic cells at 5 uM after 48 hrs by annexin-V-FITC/propidium iodide staining based flow cytometry (reference value: 1.82%); format: functional
[14] = test system: HepG2; test: Induction of apoptosis in human HepG2 cells assessed as early apoptotic cells at 0.5 uM after 48 hrs by annexin-V-FITC/propidium iodide staining based flow cytometry (reference value: 0.33%); format: functional
[15] = test system: HepG2; test: Induction of apoptosis in human HepG2 cells assessed as early apoptotic cells at 1 uM after 48 hrs by annexin-V-FITC/propidium iodide staining based flow cytometry (reference value: 0.33%); format: functional
[16] = test system: HepG2; test: Induction of apoptosis in human HepG2 cells assessed as chromatin condensation at 5 to 10 uM after 48 hrs by Hoechst 33342 staining based fluorescence microscopic analysis; format: functional, cell-based; procedure, shortened: as §3
[17] = test system: HepG2; test: Induction of apoptosis in human HepG2 cells assessed as late apoptotic cells at 5 uM after 48 hrs by annexin-V-FITC/propidium iodide staining based flow cytometry (reference value: 0.51%); format: functional
[18] = test system: HepG2; test: Induction of apoptosis in human HepG2 cells assessed as late apoptotic cells at 1 uM after 48 hrs by annexin-V-FITC/propidium iodide staining based flow cytometry (reference value: 0.51%); format: functional
[19] = test system: HepG2; test: Cell cycle arrest in human HepG2 cells assessed as accumulation at G2-phase at 1 uM after 24 hrs by propidium iodide staining based flow cytometry (reference value: 9.61%); format: functional; procedure, shortened: as §2
[20] = test system: HepG2; test: Cell cycle arrest in human HepG2 cells assessed as accumulation at S-phase at 1 uM after 24 hrs by propidium iodide staining based flow cytometry (reference value: 25.5%); format: functional; procedure, shortened: as §2
[21] = test system: HepG2; test: Cell cycle arrest in human HepG2 cells assessed as accumulation at G2-phase at 0.5 uM after 24 hrs by propidium iodide staining based flow cytometry (reference value: 9.61%); format: functional; procedure, shortened: as §2
[22] = test system: HepG2; test: Cell cycle arrest in human HepG2 cells assessed as accumulation at G1-phase at 5 uM after 24 hrs by propidium iodide staining based flow cytometry (reference value: 62.3%); format: functional; procedure, shortened: as §2
[23] = test system: HepG2; test: Cell cycle arrest in human HepG2 cells assessed as accumulation at G2-phase at 5 uM after 24 hrs by propidium iodide staining based flow cytometry (reference value: 9.61%); format: functional; procedure, shortened: as §2
[24] = test system: HepG2; test: Cell cycle arrest in human HepG2 cells assessed as accumulation at S-phase at 5 uM after 24 hrs by propidium iodide staining based flow cytometry (reference value: 25.5%); format: functional; procedure, shortened: as §2

For CCCC(=O)N[C@H](C)C(=O)O[C@H]1C/C=C/C=C/C=C/[C@H](OC)CC(=O)Nc2cc(O)cc(c2)CC/C=C(/C)[C@H](O)[C@H]1C, the IC50 [1] was 4.5 µM, the IC50 [2] was 3 µM and the IC50 [3] was 1.7 µM. The viability at 24 h [4] was 96%.
Work on CO[C@H]1/C=C/C=C/C=C/C[C@H](O)[C@H](C)[C@@H](OC(=O)[C@@H](C)NC(=O)C2CCCCC2)/C(C)=C\CCc2cc(O)cc(c2)NC(=O)C1 yielded an IC50 [1] of 10.2 µM, an IC50 [2] of 17.6 µM and an IC50 [3] of 0.3 µM. The viability at 24 h [4] was 93.1%.
CO[C@H]1/C=C/C=C/C=C/C[C@H](OC(=O)[C@@H](C)NC(=O)CCCC(C)C)[C@H](C)[C@@H](O)/C(C)=C\CCc2cc(O)cc(c2)NC(=O)C1 gave an Activity [5] of 17.63%, an Activity [6] of 2.1% and an Activity [7] of 1.98%. For the same compound, the Activity [8] was 37.1%, the IC50 [1] was 2.7 µM and the Activity [9] was “Active”. It also gave an Activity [10] of 59.1%, an Activity [11] of 24.7% and an Activity [12] of 1.25%. For the same compound, the Activity [13] was 3.66%, the Activity [14] was 5.11% and the Activity [15] was 9.53%. For the same compound, the IC50 [2] was 0.1 µM, the Activity [16] was “Active” and the Activity [17] was 5.67%. It also gave an IC50 [3] of 0.09 µM, an Activity [18] of 1.66% and an Activity [19] of 12.4%. It also gave an Activity [20] of 34.5%, an Activity [21] of 14.2% and an Activity [22] of 42.4%. The Activity [23] was 12.6%, the viability at 24 h [4] was 83.8% and the Activity [24] was 38.6%.
Compound CO[C@H]1/C=C/C=C/C=C/C[C@H](OC(=O)[C@@H](C)NC(=O)CCC(C)C)[C@H](C)[C@@H](O)/C(C)=C\CCc2cc(O)cc(c2)NC(=O)C1 has an IC50 [1] of 4.2 µM, an IC50 [2] of 0.2 µM and an IC50 [3] of 0.18 µM. For the same compound, the viability at 24 h [4] was 82.5%.
With CO[C@H]1/C=C/C=C/C=C/C[C@H](OC(=O)[C@@H](C)NC(=O)C(C)C)[C@H](C)[C@@H](O)/C(C)=C\CCc2cc(O)cc(c2)NC(=O)C1 the IC50 [1] was 4.4 µM, the IC50 [2] was 0.4 µM and the IC50 [3] was 2.9 µM. It also gave a viability at 24 h [4] of 85.4%.
Work on COc1cccc2c1C(=O)c1c(O)c3c(c(O)c1C2=O)C[C@@](O)(C(=O)CO)C[C@@H]3O[C@H]1C[C@H](N)[C@H](O)[C@H](C)O1 [DOXORUBICIN] yielded an IC50 [1] of 0.8 µM and an IC50 [2] of 0.7 µM.
CC.CO[C@H]1/C=C/C=C/C=C/C[C@H](O)[C@H](C)[C@@H](OC(=O)[C@@H](C)NC(=O)CC(C)C)/C(C)=C\CCc2cc(O)cc(c2)NC(=O)C1 gave an IC50 [1] of 11.9 µM, an IC50 [2] of 20.5 µM and an IC50 [3] of 8.3 µM. For the same compound, the viability at 24 h [4] was 83.1%.
Compound CO[C@H]1/C=C/C=C/C=C/C[C@H](OC(=O)[C@@H](C)NC(=O)CC(C)C)[C@H](C)[C@@H](O)/C(C)=C\CCc2cc(O)cc(c2)NC(=O)C1 has an IC50 [1] of 4.5 µM, an IC50 [2] of 1 µM and an IC50 [3] of 1.1 µM. It also gave a viability at 24 h [4] of 92.7%.
Compound O=c1c(O)c(-c2ccc(O)c(O)c2)oc2cc(O)cc(O)c12 [QUERCETIN] has an IC50 [3] of 2.4 µM and a viability at 24 h [4] of 99.2%.
In the case of CCC(C)C(=O)N[C@H](C)C(=O)O[C@H]1C/C=C/C=C/C=C/[C@H](OC)CC(=O)Nc2cc(O)cc(c2)CC/C=C(/C)[C@H](O)[C@H]1C (some centres undefined), the IC50 [1] is reported as 2.6 µM, the IC50 [2] is reported as 0.5 µM and the IC50 [3] is reported as 0.48 µM. The viability at 24 h [4] was 76.3%.
With CO[C@H]1/C=C/C=C/C=C/C[C@H](OC(=O)[C@@H](C)NC(=O)C2=CCCCC2)[C@H](C)[C@@H](O)/C(C)=C\CCc2cc(O)cc(c2)NC(=O)C1 the IC50 [1] was 0.7 µM, the IC50 [2] was 0.2 µM and the IC50 [3] was 0.03 µM. The viability at 24 h [4] was 94.3%.
CO[C@H]1/C=C/C=C/C=C/C[C@H](OC(=O)[C@@H](C)NC(=O)C2CCCCC2)[C@H](C)[C@@H](O)/C(C)=C\CCc2cc(O)cc(c2)NC(=O)C1 [TRIENOMYCIN A] gave an IC50 [1] of 0.4 µM, an IC50 [2] of 0.2 µM and an IC50 [3] of 0.02 µM. It also gave a viability at 24 h [4] of 95.2%.
